{"source": "paper PMC7559877", "about": "(iScience, 2020)", "key": {"THP-1": {"test_system": "THP-1", "test": "Tumoricidal activity against human lymphoma cell line THP-1", "format": "cell-based"}, "DL tumor cells": {"test_system": "DL tumor cells", "test": "In vitro tumoricidal activity", "format": "cell-based, murine", "settings": "Mus musculus, read-out: growth inhibition, highest inhibition recorded"}, "Raji": {"test_system": "Raji", "test": "Tumoricidal activity against human lymphoma cell line Raji", "format": "cell-based"}, "IFN-γ": {"test_system": "IFN-γ", "test": "IFN-γ production by CTLs derived from treated DL mice", "format": "in vivo", "settings": "CD8+ T cells; text to Figure 5K", "outline": "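CD8+ T cells (CTLs) are taken from DL lymphoma-bearing mice treated with oral test compound plus rIL15-activated dendritic cells and compared with cells from untreated DL mice. IFN-γ is read by flow cytometry histogram. Data shown are representative of four experiments (n = 4).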"}, "U937": {"test_system": "U937", "test": "Tumoricidal activity against human lymphoma cell line U937", "format": "cell-based", "settings": "U-937"}, "JE6.1": {"test_system": "JE6.1", "test": "Tumoricidal activity against human lymphoma cell line JE6.1", "format": "cell-based"}, "[1]": {"test_system": "CD4+CD25+FOXP3+ Treg cells", "test": "Flow cytometry of CD4+CD25+FOXP3+ Treg cells in DL mice", "format": "in vivo", "settings": "in the spleen (so in the source); DL mouse 19.4%; Figure 2I"}}, "data": [{"smiles": "Cc1cccc(-c2nn3c(c2-c2ccnc4ccc(C(N)=O)cc24)CCC3)n1", "note": "[galunisertib]", "values": [{"measurement": "IC50", "setting": "THP-1", "result": 0.108, "unit": "µM"}, {"measurement": "inhibition at 10 µM", "setting": "DL tumor cells", "result": "~80", "unit": "%"}, {"measurement": "IC50", "setting": "Raji", "result": 0.776, "unit": "µM"}, {"measurement": "IFN-γ in T cells derived from treated animals", "setting": "IFN-γ", "result": 52, "unit": "%"}, {"measurement": "IC50", "setting": "U937", "result": 0.124, "unit": "µM"}, {"measurement": "IC50", "setting": "JE6.1", "result": 0.164, "unit": "µM"}, {"measurement": "CD4+CD25+ cells", "setting": "[1]", "result": "intermediate effect"}]}]}
